Screening results deposited in PubChem by several laboratories.
Rows were chosen to be rich in hits. Some 1.9% of all compounds tested hit in one or more screens of this group.
RanGTP-Impb inh: inhibitors of RanGTP-importin-beta interaction, primary screen, biochemical, FRET, CFP-Ran, YFP-importin-beta, homogeneous; cell-free CFP-Ran/YFP-importin-beta FRET ratio; inhibition, % (concentration not given with the values); actives 1.1% (n = 300,000); AID 2216;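 active = more than half of the replicate wells show a fall in the fluorescence ratio signal beyond about 16%, limit read from the data, passing the limit was not always enough; inconclusive = exactly half of the replicate wells pass the set limit; inactive = fewer than half of replicates pass the limit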;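 note: 0% = DMSO wells and 100% = Ran loaded with GDP instead of GTP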
Runt-CBFb FRET: inhibitors of human RUNX1 Runt domain binding to CBFb | Cerulean-Runt/Venus-CBFb FRET ratio 530/480, 1 h | inhibition, % at 20 µM | actives 0.46% (n = 220,000) | AID 1496;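 active = inhibition over about 50% at 20 µM in the single-dose screen, limit read from the data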;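 note: 0% = DMSO wells and 100% = excess unlabeled CBFb competitor control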
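test system = Cerulean-tagged RUNX1 Runt domain (FRET donor) fusion protein | reagent = Venus-CBFb binding partner, 100 nM | incubation = protein complex preformed 1 h, compound exposure 1 h, room temperature, dark | detection = FRET fluorescence | read-out basis = loss of energy transfer signal | controls = 5 µM unlabeled CBFb as full-inhibition high control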
Tb hexokinase: blocks Trypanosoma brucei hexokinase 1 activity. inhibition, % at 10 µM. actives 0.11% (n = 220,000). recombinant TbHK1, G6PDH-coupled NADH A340;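 active = inhibition of 50% or more in the single-dose primary screen; inactive = inhibition below 50%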
Runt-SMMHC FRET: inhibitors of human RUNX1 Runt domain binding to CBFb-SMMHC. Cerulean-Runt/Venus-CBFb-SMMHC FRET ratio 530/480, 1 h. Q01196+Q13951. actives 0.74% (n = 220,000). inhibition, % at 20 µM;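 active = mean inhibition across duplicate retests at 20 µM reaching about 50%, limit read from the data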;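 note: 0% = DMSO wells and 100% = wells with excess untagged CBFb-SMMHC; inhibitors lower the FRET ratio by blocking Runt binding to CBFb-SMMHC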
Hck-Nef inh: human Hck-Nef kinase inhibition. P08631. Recombinant Hck-YEEI plus Nef, Z-Lyte FRET kinase assay. inhibition, % at 20 µM. actives 0.68% (n = 220,000). AID 463187;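 active = Hck-Nef kinase inhibition above about 50%, limit read from the data; inactive = inhibition below that limit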;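 note: 0% = DMSO with Hck plus Nef and 100% = Hck alone without Nef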
Target sequence (P08631 whole entry, looked up): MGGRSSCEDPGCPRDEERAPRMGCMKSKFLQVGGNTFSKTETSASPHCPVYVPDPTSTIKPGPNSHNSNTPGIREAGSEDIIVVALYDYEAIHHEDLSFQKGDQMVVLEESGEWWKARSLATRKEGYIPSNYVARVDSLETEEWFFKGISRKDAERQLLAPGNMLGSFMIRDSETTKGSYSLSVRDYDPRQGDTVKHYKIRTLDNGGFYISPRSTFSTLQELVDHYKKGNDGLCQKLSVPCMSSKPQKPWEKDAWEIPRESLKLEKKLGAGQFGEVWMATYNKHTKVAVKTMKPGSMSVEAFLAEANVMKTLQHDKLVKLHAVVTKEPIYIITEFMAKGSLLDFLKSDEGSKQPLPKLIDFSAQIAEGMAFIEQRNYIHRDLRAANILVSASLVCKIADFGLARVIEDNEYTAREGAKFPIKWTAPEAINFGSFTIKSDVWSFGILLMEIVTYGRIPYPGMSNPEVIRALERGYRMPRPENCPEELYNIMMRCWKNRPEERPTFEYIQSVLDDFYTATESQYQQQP
YIC counter: counter-screen for RanGTP-importin-beta inhibitors: YIC FRET probe; IC50, µM; Purified YIC probe, intramolecular FRET ratio YFP/CFP; actives 40% (n = 1,000); shares compounds with RanGTP-Impb inh;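 active = fitted half-maximal inhibitory concentration no more than tenfold above the top dose tested; inconclusive = flat fit with 30 to 70% activity, or poor fit; inactive = half-maximal concentration beyond tenfold above the top dose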
* marks the source's active call; other numbers are inactive results; ? = inconclusive; . = no result given.

SMILES | RanGTP-Impb inh | Runt-CBFb FRET | Tb hexokinase | Runt-SMMHC FRET | Hck-Nef inh | YIC counter
CC(=O)NS(=O)(=O)c1ccc(NC(=O)c2cc(-c3ccc(C)cc3)nc3ccccc23)cc1 | -5 | -1 | -12 | 2 | 1 | .
CCOc1cccc(C2/C(=C(/O)c3ccc4c(c3)CC(C)O4)C(=O)C(=O)N2CCCn2ccnc2)c1 (stereo not drawn) | 1 | . | . | . | . | .
O=C(CN1CCOc2ccccc21)NCc1ccco1 | ? | 4 | -4 | -1 | 2 | .
CC(C)c1cc(N2CCN(C(=O)c3ccco3)CC2)n2c(nc3ccccc32)c1C#N | ? | 25 | -16 | . | 13 | 16*
CC1(C)CC(NCCN2CCN(C3=CC(=C(C#N)C#N)CC(C)(C)C3)CC2)=CC(=C(C#N)C#N)C1 | -2 | -12 | -6 | -27 | 20 | .
COC(=O)C1=C(NC(=O)c2ccccc2C)CCS1 | 10 | 0 | -13 | -3 | 18 | .
Cc1ccc(-c2oc3ccccc3c(=O)c2O)cc1 | 22* | 16 | -1 | 1 | -6 | 17*
CS(=O)(=O)Nc1nnc(CCc2ccccc2)s1 | 0 | . | . | . | . | .
Cn1c(=O)c(C(=O)COC(=O)c2cc(C3CC3)nc3ccccc23)c(N)n(Cc2ccccc2)c1=O | . | -2 | -7 | -1 | -2 | .
COc1ccccc1C(=O)Nc1nc2ccccc2s1 | 3 | . | . | . | . | .
COc1ccc(CCn2c(C)nc3ccccc3c2=O)cc1OC | 23* | 2 | -3 | -1 | 21 | >50
COc1ccc(-c2nc(/C=C3\C(C)=Nc4ccccc43)c(O)o2)cc1 | 28* | -11 | -10 | -19 | -21 | >50
COc1ccc(CCn2c(=N)c(C(=O)NC3CCCCC3)cc3c(=O)n4ccccc4nc32)cc1 | 19* | . | . | . | . | >50
CN(C)c1ncc(S(=O)(=O)c2ccccc2)c(N)n1 | 0 | 1 | 14 | -10 | 1 | .
CC(C)(C)Nc1nc(SCC(=O)Nc2ccccc2)nc(N2CCOCC2)n1 | 21* | -3 | -3 | 3 | 20 | >50
Cc1cccc(N(CC(=O)NC(C)C)C(=O)CCC(=O)Nc2nccs2)c1 | -2 | . | . | . | . | .
Cc1ccc(S(=O)(=O)N(Cc2ccccc2)c2ccccc2C(=O)N2CCCCC2)cc1 | 8 | . | . | . | . | .
CCn1c(CSc2nc3ccccc3[nH]2)nc2cc(C(=O)O)ccc21 | 2 | 16 | -8 | 12 | 2 | .
O=S(=O)([N-]c1nc2ccccc2nc1-[n+]1ccccc1)c1ccccc1 | 3 | 0 | -5 | 2 | -1 | .
Cc1cccc(OCC(=O)Nc2nccs2)c1C | 1 | . | . | . | . | .
CCN1CCc2c(sc(NC(=O)C3CCCCC3)c2C(=O)OC)C1 | 42* | . | . | . | . | >50
Clc1ccc(CCNc2ncnc3nc[nH]c23)cc1 | . | 2 | 1 | 1 | 29 | .
COc1cc2sc3ccc(C#Cc4ccc(N)cc4)cc3c(=O)c2cc1OC | 5 | . | . | . | . | .
CC1C=CCC2C(=O)N(c3ccccc3OC(=O)c3cccs3)C(=O)C12 (stereo not drawn) | 22* | 0 | 2 | -1 | 18 | >50
Cc1cc(C(=O)COC(=O)c2nc3nccc(C)n3n2)c(C)n1CC1CCCO1 (stereo not drawn) | 21* | 0 | -1 | -4 | 15 | >50
SMILES | RanGTP-Impb inh | Runt-CBFb FRET | Tb hexokinase | Runt-SMMHC FRET | Hck-Nef inh | YIC counter
COc1ccc(-c2nc3ccc(C(=O)NCCCN4CCOCC4)cc3nc2-c2ccc(OC)cc2)cc1 | 21* | . | . | . | . | 22*
COc1cc(CN2CCNC(=O)C2CC(=O)N(C)CCN2CCOCC2)cc(OC)c1 (stereo not drawn) | -2 | . | . | . | . | .
COC(=O)c1cc(NC(=O)c2ccc([N+](=O)[O-])cc2)c(=O)oc1C | 18* | 10 | -9 | 2 | -13 | >50
O=C(c1ccccn1)N1N=C2/C(=C/c3ccc(F)cc3)CCCC2C1c1ccc(F)cc1 (stereo not drawn) | 4 | -2 | -15 | -2 | 0 | .
Cc1nc2ccc(NC(=O)c3ccc(Cl)c(S(=O)(=O)N(C)c4ccccc4)c3)cc2s1 | 2 | -12 | 4 | -12 | 0 | .
N#Cc1c(N)nc2c(c1-c1ccccc1)CCC2 | 29* | 5 | -8 | 15 | 36 | 9.8*
COc1ccc(CCNc2oc(-c3ccco3)nc2C#N)cc1 | 26* | -2 | -11 | 0 | 0 | >50
CCOC(=O)C1(CC2CCCCO2)CCN(C(=O)Nc2ccc3c(c2)OCO3)CC1 (stereo not drawn) | 22* | 1 | 7 | 4 | 5 | >50
CCCCN(C(=O)c1ccc(S(=O)(=O)N2CCCCC2)cc1)C1CCS(=O)(=O)C1 (stereo not drawn) | 4 | . | . | . | . | .
COc1cc([C@@H]2[C@H]3CN(C)CC=C3C(C#N)=C(N)C2(C#N)C#N)cc2c1OCO2 | 24* | 30 | -3 | 62* | 10 | 5.7*
Cc1nc(N2CCCCC2)c2sc(=S)n(C)c2n1 | -1 | 0 | -8 | 1 | 21 | .
Clc1cccc(-c2ccc(C=Nc3ccc(N4CCOCC4)cc3)o2)c1Cl | 23* | 7 | -22 | -2 | 31 | >50
CCc1ccc(NC(=O)CSc2nccn(-c3ccc4c(c3)OCCO4)c2=O)cc1 | 3 | . | . | . | . | .
COc1ccccc1C1C(C(N)=O)=C(C)Nc2ncnn21 (stereo not drawn) | 23* | 0 | -4 | 2 | 7 | >50
Cc1cc2c(c(=O)n1CC1CCCO1)C(c1ccco1)C(C#N)=C(N)O2 (stereo not drawn) | 23* | 112* | -6 | 39 | -1 | 14*
CC(C)(C)c1ccc(S(=O)(=O)NCC(=O)N2CCN(C(=O)c3ccco3)CC2)cc1 | 21* | -2 | -6 | -1 | 10 | >50
C=CCc1ccccc1OCC(=O)O | 3 | 2 | -9 | -8 | 9 | .
COCc1ccc(CN2CCCC(CO)(Cc3cccc(OC)c3)C2)o1 (stereo not drawn) | -3 | 0 | -11 | 3 | -4 | .
Cc1sc2c(c1C)C(=O)NC(c1ccccc1F)N2 (stereo not drawn) | 24* | 36 | -17 | 8 | -13 | >50
CN1C(=O)C(C)(C)c2cc(S(=O)(=O)N3CCN(c4ccccc4F)CC3)ccc21 | 3 | . | . | . | . | .
CC1(C)Cc2c(c(-c3ccco3)nc3sc4c(NCCO)ncnc4c23)CO1 | 0 | 30 | -21 | 23 | 37 | .
Cc1cccc(NS(=O)(=O)c2ccc(C(=O)N3CCCCCC3)cc2)c1C | 17* | . | . | . | . | >50
Cc1ccc(S(=O)(=O)NC(C(=O)Oc2ccc3ccc(=O)oc3c2)c2ccccc2)cc1 (stereo not drawn) | 20* | 85* | -12 | 160* | 58* | 28*
NC(=O)CN(Cc1ccccc1)S(=O)(=O)c1ccc2c(c1)OCCO2 | 19* | . | . | . | . | >50
